Most compounds without a hit are left out; they make up all but 1.4% or so of the library.
Tn6 DDE FP: DD(E)-Tn6 binding inhibition, primary FP screen. AID 720509. Fibrin DD(E) TRITC-Tn6 fluorescence polarization displacement. inhibition, % at 8.3 µM. P02675. 370,000 tested, 0.21% active;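 active = inhibition above a per-campaign cutoff: mean of compounds within control limits plus 3 SD, cut at about 15% in these data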;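 note: 0% = median of all compound wells on the plate and 100% = blocking peptide control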
DAGLB inhibitor: blocks human DAGLB lipase activity | Q8NCG7 | 340,000 tested, 0.059% active | HEK293T DAGLB membrane lysate, EnzChek fluorogenic substrate | inhibition, % at 5.17 µM; in the data active = inhibition above about 34%;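 note: 0% = enzyme with vehicle and 100% = wells lacking enzyme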
Target sequence (Q8NCG7 whole entry, looked up): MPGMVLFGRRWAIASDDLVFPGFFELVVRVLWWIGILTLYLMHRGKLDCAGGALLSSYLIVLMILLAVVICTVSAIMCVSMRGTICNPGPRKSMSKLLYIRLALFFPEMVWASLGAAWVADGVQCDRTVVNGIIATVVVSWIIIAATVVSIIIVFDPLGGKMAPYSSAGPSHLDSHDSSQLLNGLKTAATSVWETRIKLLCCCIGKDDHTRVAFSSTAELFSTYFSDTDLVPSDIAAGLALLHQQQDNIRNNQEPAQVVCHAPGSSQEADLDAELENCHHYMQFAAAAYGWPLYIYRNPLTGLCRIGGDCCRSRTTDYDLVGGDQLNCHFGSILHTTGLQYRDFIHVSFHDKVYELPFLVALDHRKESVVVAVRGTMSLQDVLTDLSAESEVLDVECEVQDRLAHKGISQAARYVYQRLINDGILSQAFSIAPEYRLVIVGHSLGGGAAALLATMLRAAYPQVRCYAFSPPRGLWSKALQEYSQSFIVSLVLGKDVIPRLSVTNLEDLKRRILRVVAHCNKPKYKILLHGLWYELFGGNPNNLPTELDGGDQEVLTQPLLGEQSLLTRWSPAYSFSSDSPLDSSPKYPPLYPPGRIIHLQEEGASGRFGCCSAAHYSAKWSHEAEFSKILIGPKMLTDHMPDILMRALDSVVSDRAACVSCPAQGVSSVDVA
Cardio protect: myocardial damage modulation in H9c2 cells. H9c2 cardiomyocytes, H2O2 injury protection, ATPLite, 2 h. protection from H2O2 cell death, % at 20 µM. 360,000 tested, 0.63% active. AID 588492;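 active = compounds giving at least 50% protection of heart cells from peroxide-induced death in the single-dose screen, raw or plate-pattern-corrected value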;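 note: 0% = DMSO wells with peroxide and 100% = DMSO wells without peroxide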
DDE Tn7 FP inh: disrupts Tn7 cyclic peptide binding to fibrin D-Dimer-E complex; FP displacement of FITC-Tn7 peptide from fibrin DD(E); 0% = median of compound wells per plate; 370,000 tested, 0.13% active; P02675; inhibition, % at 8.3 µM;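 active = inhibition above the mean of compounds falling within the control limits plus 3 SD of them, cut at about 14% in these data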;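 note: 0% = plate median of compound wells and 100% = 10 µM Aha-Tn7 peptide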
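assay system = human clot-derived fibrin DD(E) complex | quantity = Fibrin-DD(E) at 2 µM final | timing = 10 min preincubation, 3 h with tracer, room temperature | signal = fluorescence polarization | measure = percent inhibition | benchmarks = high control wells with 10 µM unlabelled Aha-Tn7 peptide (full inhibition) | replicates = singlicate testing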
TAG inh: triacylglycerol accumulation inhibition; H9c2 cells, Nile Red lipid (TAG) fluorescence; cells loaded with 200 µM oleic acid; inhibition, % at 12.5 µM; 230,000 tested, 0.66% active;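 active = pattern-corrected inhibition of lipid staining of at least 50% with the nuclear-stain viability signal not falling by more than 50%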;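 note: 0% = DMSO wells and 100% = triacsin C control wells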
MT1-MMP act inh: blocks activation of human MT1-MMP; GFP/RFP ratio change, % at 20 µM; HT1080 RFP-PRO-GFP cells, GFP/RFP ratio fluorescence, overnight; percent of plate control window, DMSO zero; 360,000 tested, 0.061% active;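 active = GFP/RFP ratio change of at least 30% with cell ATP level not reduced by more than half and red fluorescence within 50% of control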
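Assay system: HT1080 cells carrying an RFP-PRO-GFP reporter | Dosing: Single dose of 20 µM compound, 1% DMSO final | Incubation: Cells overnight before dosing, compound overnight, 37 °C, 5% CO2 | Evaluation: GFP/RFP fluorescence ratio | Control set: DMSO and RFP-L50D-GFP cell wells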
H9c2 TAG conf: triacylglycerol accumulation inhibition, confirmation | shares compounds with TAG inh | H9c2 lipid accumulation, Nile Red fluorescence; cells loaded with 200 µM oleic acid | inhibition, % at 12.5 µM | 990 tested, 71% active | AID 651629;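 active = mean inhibition across replicates of 40% or more; inactive = mean inhibition below 40%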;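 note: plate controls were DMSO only wells for no effect and Triacsin C treated wells for full effect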
Starred values were filed as active, the others as inactive.

How did O=C(/C=C/c1ccc(OCCCF)cc1)NCc1ccc(Cl)c(Cl)c1 do in these assays?
Tn6 DDE FP: -9; DAGLB inhibitor: -11; Cardio protect: -12; DDE Tn7 FP inh: -4; TAG inh: 62*; MT1-MMP act inh: 11; H9c2 TAG conf: 52*

Results for CCCCNC(=O)C[C@@H]1C[C@]2(C(=O)OCC)CCC3=C2N(CCC3)C1=O ?
Tn6 DDE FP: 0; DDE Tn7 FP inh: -1

Results for COC(=O)[C@H](C(C)C)N(CCc1cn(Cc2ccc(C)cc2)nn1)S(=O)(=O)c1ccccc1Br ?
Tn6 DDE FP: -5; DDE Tn7 FP inh: -3

What do the screens show for `COc1ccc(-c2cc3nc(-c4ccccc4)cc(N4CCN(C(=O)c5ccccc5)CC4)n3n2)cc1`?
Tn6 DDE FP: 11; DAGLB inhibitor: -3; Cardio protect: 45; DDE Tn7 FP inh: 4; TAG inh: 52*; MT1-MMP act inh: -4; H9c2 TAG conf: 42*

What do the screens show for `COc1cccc(NC(=O)C2CCCN2C(=O)NCc2ccccc2OC)c1` (centres undefined)?
Tn6 DDE FP: -5; DDE Tn7 FP inh: 5

What do the screens show for `Cc1ccc(NC(=O)OC[C@@H]2CSCCS(=O)(=O)N2)cc1`?
Tn6 DDE FP: 1; DDE Tn7 FP inh: -2

What do the screens show for `C[C@H]1COc2cccc(N3CCSCC3)c2S(=O)(=O)N1C`?
Tn6 DDE FP: 7; DDE Tn7 FP inh: -6

What do the screens show for `CCN(CC)c1ccc(/C=C2\CCC(/C=C(/C#N)C(=O)Nc3ccccc3F)=C2N2CCOCC2)cc1`?
Tn6 DDE FP: 10; DAGLB inhibitor: 0; Cardio protect: -5; DDE Tn7 FP inh: 1; TAG inh: 91*; MT1-MMP act inh: 62; H9c2 TAG conf: 65*

Results for CCOc1ccc(-c2csc(NNC3=NCCCCC3)n2)cc1 ?
Tn6 DDE FP: 4; DAGLB inhibitor: 0; Cardio protect: -1; DDE Tn7 FP inh: -4; MT1-MMP act inh: 5

Results for Cn1cc(/C=N/n2cnc3scc(-c4ccc(Cl)cc4)c3c2=O)c2ccccc21 ?
Tn6 DDE FP: -3; DAGLB inhibitor: -1; Cardio protect: 1; DDE Tn7 FP inh: 7; TAG inh: 61*; MT1-MMP act inh: 13; H9c2 TAG conf: 69*

How did O=C1c2ccccc2-c2onc3ccc(NCc4ccco4)c1c23 do in these assays?
DAGLB inhibitor: -129; Cardio protect: 50; TAG inh: -81; MT1-MMP act inh: 77

Results for CCCC(C(=O)NC1CCCC1)N(Cc1ccccc1)C(=O)c1snc(C(N)=O)c1N (centres undefined) ?
Tn6 DDE FP: 1; DAGLB inhibitor: 2; Cardio protect: -1; DDE Tn7 FP inh: -6; MT1-MMP act inh: -4

How did O=C(NNC(=O)c1nc(Cl)ccc1Cl)c1ccc(F)cc1 do in these assays?
Tn6 DDE FP: 2; DAGLB inhibitor: 2; Cardio protect: 17; DDE Tn7 FP inh: -2; MT1-MMP act inh: 2

How did CC(C)c1ccc2c(c1)C(c1ccc(N3CCOCC3)cc1)=NNC(c1cccs1)=N2 do in these assays?
Tn6 DDE FP: -6; DAGLB inhibitor: -2; Cardio protect: 8; DDE Tn7 FP inh: 2; TAG inh: 52*; MT1-MMP act inh: -22; H9c2 TAG conf: 29

Results for CN(C)c1ncnc2c1ncn2C1OC(CO)C(O)C1O (centres undefined) ?
Tn6 DDE FP: -10; DAGLB inhibitor: -1; Cardio protect: 6; DDE Tn7 FP inh: -7; TAG inh: 75*; MT1-MMP act inh: 16; H9c2 TAG conf: 46*

How did Nc1[nH]c2cc(Cl)ccc2c1C(=O)NCCc1ccc(Cl)cc1 do in these assays?
Tn6 DDE FP: -1; DDE Tn7 FP inh: 4

How did O=C(NNC(=O)c1ccccc1O)c1ccc(NS(=O)(=O)c2ccc(F)cc2)cc1 do in these assays?
Tn6 DDE FP: 6; DAGLB inhibitor: 4; Cardio protect: 34; DDE Tn7 FP inh: -10; TAG inh: 8; MT1-MMP act inh: 5

Results for CCO[C@@H]1OC(C(=O)N2CCN(Cc3ccccc3)CC2)=C[C@H](c2ccc(C(F)(F)F)cc2)[C@H]1CCCO ?
Tn6 DDE FP: 4; DAGLB inhibitor: 1; Cardio protect: 7; DDE Tn7 FP inh: 3; TAG inh: 53*; MT1-MMP act inh: 1; H9c2 TAG conf: 52*

Results for COC(=O)C1=C(c2ccc(OC)cc2)OC(=O)C1(C)C ?
Tn6 DDE FP: -13; DAGLB inhibitor: -1; Cardio protect: 20; DDE Tn7 FP inh: 2; TAG inh: 60*; MT1-MMP act inh: -7; H9c2 TAG conf: -3

What do the screens show for `COc1cc2c3c(cccc3c1)C(=O)N(CCN1CCCC1)C2=O`?
Tn6 DDE FP: -2; DAGLB inhibitor: -4; Cardio protect: 9; DDE Tn7 FP inh: 0; TAG inh: 117*; MT1-MMP act inh: 16; H9c2 TAG conf: 109*

Results for COc1ccc(C2=C(C=Nc3c(C)n(C)n(-c4ccccc4)c3=O)C(c3ccccc3C)c3ccccc3O2)cc1OC (centres undefined) ?
Tn6 DDE FP: 4; DAGLB inhibitor: -4; Cardio protect: -16; DDE Tn7 FP inh: -2; TAG inh: 61*; MT1-MMP act inh: -13; H9c2 TAG conf: 32

Results for COc1ccccc1NC(=O)OCCCN1CCC2(CCC(C)CC2)C1=O (centres undefined) ?
Tn6 DDE FP: 1; DDE Tn7 FP inh: 2

How did CCN(CC)CCCNC(=O)CC1Oc2ccccc2NC1=O (centres undefined) do in these assays?
Tn6 DDE FP: 5; DDE Tn7 FP inh: 0
